Key:
[1] = test system: Human immunodeficiency virus 1; test: Antiviral activity against HIV-1 harboring NNTRI-resistant reverse transcriptase Y181C mutant infected in human MT4 cells assessed as inhibition of virus-induced cytopathic effect by MTT method; assay type: functional, organism-based; settings: Human immunodeficiency virus 1, MT4
Procedure, shortened: (§1)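 MT-4 lymphoid cells infected with HIV-1 carrying RT K103N, Y181C or Y188L, with a range of drug concentrations present. Viable cells counted by MTT colorimetric assay at day 5 post-infection. […] Highest concentration tested was limited by precipitation in culture medium. Means of at least two experiments.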

[2] = test system: Human immunodeficiency virus 1; test: Fold resistance, ratio of ID50 for HIV-1 recombinant NNTRI-resistant reverse transcriptase K103N mutant to ID50 for wild type HIV-1 recombinant reverse transcriptase
Procedure, shortened: (§2)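 Recombinant wt or mutant HIV-1 RT, purified to >95%, at 2-4 nM. RNA-dependent DNA polymerase activity with 0.5 µg poly(rA)/oligo(dT)10:1 (0.3 µM 3'-OH ends), 10 µM [3H]-dTTP and 8% final DMSO. Incorporation was sampled at 2-min intervals. ID50 came from fitting to a fully non-competitive model. Ratio is ID50 mutant/ID50 wt. Means of at least three experiments.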

[3] = test system: Human immunodeficiency virus 1; test: Fold resistance, ratio of EC50 for HIV-1 harboring NNTRI-resistant reverse transcriptase K103N mutant infected in human MT4 cells to EC50 for wild type HIV-1 NL4-3 infected in human MT4 cells; assay type: functional
[4] = test system: Human immunodeficiency virus 1; test: Antiviral activity against wild type HIV-1 NL4-3 infected in human MT4 cells assessed as inhibition of virus-induced cytopathic effect by MTT method; assay type: functional, organism-based; settings: Human immunodeficiency virus 1, NL4-3, MT4
Procedure, shortened: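 MT-4 lymphoid cells infected with wild-type HIV-1 NL4-3 while exposed to a range of drug concentrations. Viable cells counted by tetrazolium (MTT) colorimetry at day 5 post-infection. Means of at least two experiments.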

[5] = test system: Human immunodeficiency virus 1; test: Fold resistance, ratio of ID50 for HIV-1 recombinant NNTRI-resistant reverse transcriptase Y181I mutant to ID50 for wild type HIV-1 recombinant reverse transcriptase
Procedure, shortened: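 RNA-dependent DNA polymerase activity with 0.5 µg poly(rA)/oligo(dT)10:1 (0.3 µM 3'-OH ends), 10 µM [3H]-dTTP and 8% final DMSO. Incorporation was sampled at 2-min intervals. ID50 came from fitting to a fully non-competitive model. Means of at least three experiments.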

[6] = test system: Human immunodeficiency virus 1; test: Fold resistance, ratio of EC50 for HIV-1 harboring NNTRI-resistant reverse transcriptase Y181C mutant infected in human MT4 cells to EC50 for wild type HIV-1 NL4-3 infected in human MT4 cells; assay type: functional
Procedure, shortened: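 MT-4 cells infected with HIV-1 mutant (K103N or Y181C) or wild-type NL4-3, with drug present. […] Fold resistance is the mutant EC50 divided by the wild-type NL4-3 EC50. EC50 values are means of at least two experiments.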

[7] = Selectivity index, ratio of CC50 for human MT4 cells to EC50 for wild type HIV-1 NL4-3 infected in human MT4 cells; assay type: toxicity, cell-based; settings: read-out: Ratio CC50/EC50
Procedure, shortened: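 Ratio of CC50 to EC50, both from MTT readings in MT-4 cells at day 5. CC50 was taken in mock-infected cells and EC50 in cells infected with wild-type NL4-3. Values are means of at least two experiments.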

[8] = test system: Human immunodeficiency virus 1; test: Fold resistance, ratio of ID50 for HIV-1 recombinant NNTRI-resistant reverse transcriptase L100I mutant to ID50 for wild type HIV-1 recombinant reverse transcriptase; procedure, shortened: as §2
[9] = test system: Human immunodeficiency virus 1; test: Antiviral activity against HIV-1 harboring NNTRI-resistant reverse transcriptase Y188L mutant infected in human MT4 cells assessed as inhibition of virus-induced cytopathic effect by MTT method; assay type: functional, organism-based; settings: Human immunodeficiency virus 1, MT4; procedure, shortened: as §1
[10] = Cytotoxicity against human MT4 cells assessed as induction of cell death by MTT method; assay type: cell-based
Procedure, shortened: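 Mock-infected MT-4 cells exposed to a range of drug concentrations. Viability read by MTT colorimetry at day 5. […] Top concentration was limited where compound precipitated in the culture medium. Means of at least two experiments.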

[11] = test system: Human immunodeficiency virus 1; test: Antiviral activity against HIV-1 harboring NNTRI-resistant reverse transcriptase K103N mutant infected in human MT4 cells assessed as inhibition of virus-induced cytopathic effect by MTT method; assay type: functional, organism-based; settings: Human immunodeficiency virus 1, MT4
[12] = test system: Human immunodeficiency virus 1; test: Fold resistance, ratio of EC50 for HIV-1 harboring NNTRI-resistant reverse transcriptase Y188L mutant infected in human MT4 cells to EC50 for wild type HIV-1 NL4-3 infected in human MT4 cells; assay type: functional
Procedure, shortened: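 HIV-1 NL4-3 (wt) or Y188L mutant infection of MT-4 cells across a range of drug concentrations. Viable cells were counted by MTT at day 5 post-infection. […] Fold resistance is mutant EC50 over wt EC50. Means of at least two experiments.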

[13] = test system: Human immunodeficiency virus type 1 reverse transcriptase (Human immunodeficiency virus 1), Q72547 [L100I]
[14] = test system: Human immunodeficiency virus type 1 reverse transcriptase (Human immunodeficiency virus 1), Q72547 [Y181I]
[15] = biological target: Human immunodeficiency virus type 1 reverse transcriptase (Human immunodeficiency virus 1) (UniProt Q72547)
[16] = test system: Human immunodeficiency virus type 1 reverse transcriptase (Human immunodeficiency virus 1), Q72547 [K103N]
[17] = test system: Human immunodeficiency virus 1; test: Ratio of efavirenz EC50 to compound EC50 for wild type HIV-1 NL4-3 infected in human MT4 cells; assay type: functional

Row | SMILES | EC50 [1] | Ratio [2] | Ratio EC50 [3] | EC50 [4] | Ratio [5] | Ratio EC50 [6] | selectivity ratio [7] | Ratio [8] | EC50 [9] | CC50 [10] | EC50 [11] | Ratio EC50 [12] | ID50 [13] | ID50 [14] | ID50 [15] | ID50 [16] | Ratio EC50 [17]
1 | CC[C@@H](C)Sc1nc([C@H](C)c2c(F)cccc2Cl)cc(=O)[nH]1 | 580 nM | 488 | 610 | 0.3 nM | 3750 | 1924 | > 103000 | 18 | 860 nM | > 31000 nM | 200 nM | 2859 |  |  |  |  | 
2 | Cc1c(C(C)c2c(F)cccc2F)nc(SC2CCCC2)[nH]c1=O (racemic) | 100 nM | 6 | 230 |  | 180 | 100 | > 3000 | 60 | > 3000 nM | > 3000 nM |  |  | 300 nM | 900 nM | 5 nM | 30 nM | 
3 | CCC(C)Sc1nc(C(C)c2c(F)cccc2Cl)cc(=O)[nH]1 (racemic) | 3600 nM | 375 | 1000 | 1 nM | 2640 | 3600 | > 73000 | 25 | 7500 nM | > 73000 nM | 1000 nM | 7500 |  |  |  |  | 
4 | CCCSc1nc(C(C)c2c(F)cccc2Cl)c(C)c(=O)[nH]1 (racemic) | 260 nM |  | 7000 | 0.05 nM |  | 5200 | > 30000 |  | > 1500 nM | > 1500 nM | 350 nM |  | 90 nM |  | 0.9 nM | 1500 nM | 140
5 | CCCCSc1nc(C(C)c2c(F)cccc2Cl)c(C)c(=O)[nH]1 (racemic) | 620 nM | 310 | 2200 | 0.3 nM | 20000 | 2067 | > 5000 | 52 | > 1500 nM | > 1500 nM | 660 nM |  | 156 nM |  | 3 nM | 930 nM | 23
6 | Cc1c(C(C)c2c(F)cccc2Cl)nc(SC2CCCC2)[nH]c1=O (racemic) | 230 nM |  | 3100 | 0.03 nM |  | 7667 | > 500000 |  | 2900 nM | > 15000 nM | 93 nM | 96667 | 120 nM |  | 11 nM | 1300 nM | 230
